Assay results: ChEMBL document CHEMBL1145175, “Investigations on the effects of basic side chains on the hormonal profile of (4R,5S)/(4S,5R)-4,5-bis(4-hydroxyphenyl)-2-imidazolines” (J Med Chem, 2005)

Tests used:
Estrogen receptor [1] = molecular target: T1, Estrogen receptor (Homo sapiens, UniProt P03372); assay: Effective concentration against estrogen receptor alpha of MCF-7-2a cells
T1 sequence (P03372 whole entry): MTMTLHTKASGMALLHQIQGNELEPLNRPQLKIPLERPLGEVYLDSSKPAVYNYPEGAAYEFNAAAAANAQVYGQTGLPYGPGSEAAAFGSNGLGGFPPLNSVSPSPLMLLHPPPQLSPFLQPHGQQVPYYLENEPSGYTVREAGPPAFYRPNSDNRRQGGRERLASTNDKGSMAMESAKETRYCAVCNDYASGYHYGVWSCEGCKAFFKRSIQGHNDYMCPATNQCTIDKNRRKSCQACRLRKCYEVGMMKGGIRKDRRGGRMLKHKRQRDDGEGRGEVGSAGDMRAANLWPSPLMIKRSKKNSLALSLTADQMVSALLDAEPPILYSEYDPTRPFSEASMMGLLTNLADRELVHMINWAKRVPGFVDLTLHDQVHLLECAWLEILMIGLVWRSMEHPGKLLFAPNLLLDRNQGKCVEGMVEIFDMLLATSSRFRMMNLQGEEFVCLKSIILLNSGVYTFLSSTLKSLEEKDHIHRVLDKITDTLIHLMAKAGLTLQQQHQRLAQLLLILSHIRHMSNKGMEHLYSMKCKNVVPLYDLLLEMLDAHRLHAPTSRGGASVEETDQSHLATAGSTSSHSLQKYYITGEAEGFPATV

Estrogen receptor beta [2] = molecular target: T2, Estrogen receptor beta (Homo sapiens, UniProt Q92731); assay: Effective concentration against estrogen receptor beta of […]
T2 sequence (Q92731 whole entry): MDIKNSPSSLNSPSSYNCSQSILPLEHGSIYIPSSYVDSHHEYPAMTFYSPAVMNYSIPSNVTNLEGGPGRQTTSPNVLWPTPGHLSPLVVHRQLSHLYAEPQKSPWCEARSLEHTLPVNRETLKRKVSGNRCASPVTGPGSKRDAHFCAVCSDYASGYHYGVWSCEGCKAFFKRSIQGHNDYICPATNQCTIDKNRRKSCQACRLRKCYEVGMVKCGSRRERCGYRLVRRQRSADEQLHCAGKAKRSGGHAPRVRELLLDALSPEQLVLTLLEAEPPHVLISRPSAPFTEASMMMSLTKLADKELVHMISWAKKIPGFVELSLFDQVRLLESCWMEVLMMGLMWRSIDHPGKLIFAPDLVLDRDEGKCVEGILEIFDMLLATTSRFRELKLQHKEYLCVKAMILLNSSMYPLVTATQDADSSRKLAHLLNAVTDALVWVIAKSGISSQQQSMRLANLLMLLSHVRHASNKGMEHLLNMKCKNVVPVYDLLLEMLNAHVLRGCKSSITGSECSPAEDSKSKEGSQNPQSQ
Procedure, shortened: (§1)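 U-2 OS cells grown in charcoal-treated FCS medium were transiently co-transfected with pSG5-ERβ FL (0.05 µg) and (ERE)2luc+ reporter (5 µg) using Fugene6, then pooled and reseeded. Compounds were added at 10^-5 to 10^-10 M in 0.1% DMSO for 21 h. Luciferase RLU was normalised to crystal-violet cell mass, in triplicate, and expressed as % of the E2 plateau.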

Estrogen receptor beta [3] = molecular target: T2, Estrogen receptor beta; assay: Percent inhibition of 0.30 nM estradiol activity on estrogen receptor beta in MCF-7-2a cells at 10 uM; assay type: cell-based; details: in the assay text read “U-2 OS cells” for “MCF-7-2a cells”
Procedure, shortened: (§2)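 Antagonist mode used U-2 OS cells transiently co-transfected with pSG5-ERβ FL and (ERE)2luc+ in charcoal-stripped medium. Compounds at 10^-5 to 10^-13 M were co-incubated with E2 at 3.0 × 10^-10 M for 21 h. Luciferase luminescence was normalised to crystal-violet cell mass, in triplicate, and reported as % inhibition of the E2 signal.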

Estrogen receptor beta [4] = molecular target: T2, Estrogen receptor beta; assay: Percent activation of estrogen receptor beta in luciferase assay at 10 uM; procedure, shortened: as §1
Estrogen receptor beta [5] = molecular target: T2, Estrogen receptor beta; assay: Inhibition of estrogen receptor beta in […] at 10 uM; assay type: cell-based; procedure, shortened: as §2
Estrogen receptor beta [6] = molecular target: T2, Estrogen receptor beta; assay: Percent inhibition of 0.30 nM estradiol activity on estrogen receptor beta in U-2 OS cells at 10 uM
Estrogen receptor beta [7] = molecular target: T2, Estrogen receptor beta; assay: Inhibition of estrogen receptor beta at 10 uM
Estrogen receptor [8] = molecular target: T1, Estrogen receptor; assay: Inhibition of estrogen receptor alpha in MCF-7-2a cells at 10 uM; assay type: cell-based

| Compound | EC50 (Estrogen receptor [1]) | EC50 (Estrogen receptor beta [2]) | inhibition (Estrogen receptor beta [3]) | Activation (Estrogen receptor beta [4]) | IC50 (Estrogen receptor beta [5]) | inhibition (Estrogen receptor beta [6]) | IC50 (Estrogen receptor beta [7]) | IC50 (Estrogen receptor [8]) |
| --- | --- | --- | --- | --- | --- | --- | --- | --- |
| CN(C)CCOc1ccc([C@H]2NC=N[C@H]2c2ccc(O)cc2Cl)c(Cl)c1 | 1.5 µM | 3.55 µM |  |  |  |  |  |  |
| CN(C)CCOc1ccc([C@H]2N=CN[C@H]2c2ccc(O)cc2Cl)c(Cl)c1 |  |  | 4% | 75% |  |  |  |  |
| Oc1cc(Cl)c([C@@H]2N=CN[C@@H]2c2ccc(OCCN3CCCCC3)cc2Cl)c(Cl)c1 | 0.085 µM | 0.4 µM | 0% | 103% |  |  |  |  |
| Oc1ccc([C@@H]2N=CN[C@@H]2c2ccc(OCCN3CCCC3)cc2Cl)c(Cl)c1 | 1.82 µM | 0.47 µM | 30% | 105% |  |  |  |  |
| CCC1=N[C@H](c2ccc(OCCN3CCCCC3)cc2Cl)[C@H](c2ccc(O)cc2Cl)N1 |  | 2.8 µM |  | 92% | 6 µM | 75% |  |  |

Further lines, results first:

| EC50 (Estrogen receptor [1]) | EC50 (Estrogen receptor beta [2]) | inhibition (Estrogen receptor beta [3]) | Activation (Estrogen receptor beta [4]) | IC50 (Estrogen receptor beta [5]) | inhibition (Estrogen receptor beta [6]) | IC50 (Estrogen receptor beta [7]) | IC50 (Estrogen receptor [8]) | Compound |
| --- | --- | --- | --- | --- | --- | --- | --- | --- |
| 3.47 µM |  | 0% | 36% |  |  |  |  | CN(C)CCOc1ccc([C@H]2N=CN[C@H]2c2ccc(O)cc2)cc1 |
|  | 0.5 µM |  | 95% |  | 57% | 9 µM | 0.038 µM | CCC1=N[C@H](c2ccc(OCCN3CCCCC3)cc2)[C@H](c2ccc(O)cc2)N1 |
|  |  | 12% | 26% |  |  |  |  | Oc1ccc([C@@H]2N=CN[C@@H]2c2ccc(OCCN3CCCCC3)cc2)cc1 |
| 1.7 µM | 0.6 µM | 0% | 60% |  |  |  |  | Oc1ccc([C@@H]2N=CN[C@@H]2c2ccc(OCCN3CCCCC3)cc2Cl)c(Cl)c1 |
